These results are taken from ChEMBL document CHEMBL4371062, “Synthesis, biological evaluation and molecular docking study of 1,2,3-1H-triazoles having 4H-pyrano[2,3-d]pyrimidine as potential Mycobacterium tuberculosis protein tyrosine phosphatase B inhibitors” (Bioorg Med Chem Lett, 2019).

SMILES strings stand for the structures. Converted amounts (≈) assume the structure as drawn. The source made the active and inactive calls. No cut-off for these calls is given here.

For assay [1], the target named is T1, Phosphotyrosine protein phosphatase (Mycobacterium tuberculosis, UniProt A0A045ISB3).
T1 sequence (A0A045ISB3 whole entry): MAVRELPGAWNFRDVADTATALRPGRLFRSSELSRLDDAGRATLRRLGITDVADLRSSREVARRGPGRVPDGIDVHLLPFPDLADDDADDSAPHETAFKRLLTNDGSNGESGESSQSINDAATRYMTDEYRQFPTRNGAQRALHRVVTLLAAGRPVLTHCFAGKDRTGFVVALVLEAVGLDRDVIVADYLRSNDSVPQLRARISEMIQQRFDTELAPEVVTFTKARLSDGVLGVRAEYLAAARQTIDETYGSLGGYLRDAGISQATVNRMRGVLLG
Put plainly: Inhibition of Mycobacterium tuberculosis PTPB using pNPP as substrate preincubated for 15 mins followed by substrate addition and measured after 2 to 6 mins. The method, boiled down:
(§1)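 Recombinant M. tuberculosis PtpB, cloned, expressed and purified as previously described, assayed with p-nitrophenyl phosphate as substrate. IC50 is the mean of three independent experiments.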

Assay [2] deals with T2, Phosphotyrosine protein phosphatase (Mycobacterium tuberculosis) (UniProt A0A045ISB3).
T2 sequence (whole entry): T1 sequence (A0A045ISB3 whole entry)
Put plainly: Inhibition of Mycobacterium tuberculosis PTPB up to 100 uM using pNPP as substrate preincubated for 15 mins followed by substrate addition and measured after 2 to 6 mins. Put shortly: as §1

Assay [3] has as its target T2, Phosphotyrosine protein phosphatase (Mycobacterium tuberculosis). Put plainly: Ratio of IC50 for inhibition of Mycobacterium tuberculosis PTPB to Ki for competitive inhibition of Mycobacterium tuberculosis PTPB.
In assay [4] the target is T1, Phosphotyrosine protein phosphatase. Put plainly: Competitive inhibition of Mycobacterium tuberculosis PTPB using varying levels of pNPP as substrate preincubated for 15 mins followed by substrate addition and measured after 2 to 6 mins by Lineweaver-burk plot analysis. The method, boiled down: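 Substrate pNPP was varied at fixed inhibitor levels of 0, 1, 1.5, 2, 3 and 4 µM, with p-nitrophenol release treated by Michaelis-Menten kinetics. Mechanism was judged from Lineweaver-Burk double-reciprocal plots (1/Vmax y-intercept, KMapp/Vmax slope, −1/KMapp x-intercept). Ki was derived from these plots.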

The nature of assay [5]: Antioxidant activity assessed as ABTS radical scavenging activity by measuring trolox equivalent antioxidant capacity after 6 mins by UV/Vis spectrophotometric analysis. It counts as functional.
Assay [6] deals with Mycobacterium tuberculosis. Put plainly: Antitubercular activity against Mycobacterium tuberculosis H37Rv assessed as reduction in relative light units at 25 ug/ml after 72 hrs by luciferase reporter phage assay relative to control. Type of assay: functional.
The test system of assay [7] is Mycobacterium tuberculosis. Put plainly: Antitubercular activity against Mycobacterium tuberculosis H37Rv assessed as reduction in relative light units at 5 ug/ml after 72 hrs by luciferase reporter phage assay relative to control. It counts as functional. For orientation: Reporter assays use an easily measured gene product as a stand-in for the process of interest.

The next assay concerns Plasmodium falciparum. Put plainly: Antimalarial activity against synchronized ring stage of Plasmodium falciparum measured after 48 hrs. Type of assay: functional, organism-based.
Assay [8] relates to Mycobacterium tuberculosis. Kind of assay: Antitubercular activity against Mycobacterium tuberculosis H37Rv at 100 ug/ml after 28 days by Lowensteine-Jensen method relative to control. Particulars: 672 h. It counts as functional.

As a reminder, the IC50 is the concentration that gives 50% inhibition. Read a low IC50 as higher potency. `CCOC(=O)C1=C(C)Oc2nc(C)n(Cc3cn([C@@H]4O[C@H](COC(C)=O)[C@@H](OC(C)=O)[C@H](OC(C)=O)[C@H]4OC(C)=O)nn3)c(=O)c2C1c1ccc(N(C)C)cc1` (stereo not given in full) came in with an IC50 in [1] of 32 µM. As to `CCOC(=O)C1=C(C)Oc2nc(C)n(Cc3cn([C@@H]4O[C@H](COC(C)=O)[C@@H](OC(C)=O)[C@H](OC(C)=O)[C@H]4OC(C)=O)nn3)c(=O)c2C1c1ccccc1O` (stereo not given in full), inhibition in assay [1] was half-maximal at 29 µM (IC50). Broadly, the inhibition is the drop in the measured response relative to a control, in per cent. What is called Ki is the equilibrium dissociation constant of an inhibitor or competing ligand from its target. For the compound `CCOC(=O)C1=C(C)Oc2nc(C)n(Cc3cn([C@@H]4O[C@H](COC(C)=O)[C@@H](OC(C)=O)[C@H](OC(C)=O)[C@H]4OC(C)=O)nn3)c(=O)c2C1c1ccc(C(C)C)cc1` (stereo not given in full), the inhibition entry in assay [2] was “inactive”. For the same compound, the Ratio in [3] was 1.42. Besides, the Ki in assay [4] stood at 1.1 µM. `CCOC(=O)C1=C(C)Oc2nc(C)n(Cc3cn([C@@H]4O[C@H](COC(C)=O)[C@@H](OC(C)=O)[C@H](OC(C)=O)[C@H]4OC(C)=O)nn3)c(=O)c2C1c1cc(OC)cc(OC)c1` (stereo not given in full): the midpoint of inhibition in [1], the IC50, lay at 32.5 µM. In turn, `CCOC(=O)C1=C(C)Oc2nc(C)n(Cc3cn([C@@H]4O[C@H](COC(C)=O)[C@@H](OC(C)=O)[C@H](OC(C)=O)[C@H]4OC(C)=O)nn3)c(=O)c2C1c1cc(OC)c(O)c([N+](=O)[O-])c1` (stereo not given in full) showed an IC50 in assay [1] of 1.56 µM.

For `CCOC(=O)C1=C(C)Oc2nc(C)n(Cc3cn([C@@H]4O[C@H](COC(C)=O)[C@@H](OC(C)=O)[C@H](OC(C)=O)[C@H]4OC(C)=O)nn3)c(=O)c2C1c1ccc(O)c(OC)c1` (stereo not given in full), the IC50 in [1] came to 7.51 µM. With `CCOC(=O)C1=C(C)Oc2nc(C)n(Cc3cn([C@@H]4O[C@H](COC(C)=O)[C@@H](OC(C)=O)[C@H](OC(C)=O)[C@H]4OC(C)=O)nn3)c(=O)c2C1c1cccc([N+](=O)[O-])c1` (stereo not given in full), half-maximal inhibition in assay [1] (IC50) required 45 µM. `CCOC(=O)C1=C(N)Oc2[nH]c(=O)[nH]c(=O)c2C1[C@H](O)[C@@H](O)[C@H](O[C@H]1O[C@H](CO)[C@@H](O)[C@H](O)[C@H]1O)[C@H](O)CO` (stereo not given in full): in [5], the Activity is 5.24 µM. `CCOC(=O)C1=C(C)Oc2nc(C)n(Cc3cn([C@@H]4O[C@H](COC(C)=O)[C@@H](OC(C)=O)[C@H](OC(C)=O)[C@H]4OC(C)=O)nn3)c(=O)c2C1c1ccccc1[N+](=O)[O-]` (stereo not given in full) displayed an IC50 in assay [1] of 35.1 µM. For the compound `CCOC(=O)C1=C(C)Oc2nc(C)n(Cc3cn([C@@H]4O[C@H](COC(C)=O)[C@@H](OC(C)=O)[C@H](OC(C)=O)[C@H]4OC(C)=O)nn3)c(=O)c2C1c1cc(OC)c(O)c(OC)c1` (stereo not given in full), the IC50 in assay [1] was determined as 2.22 µM. Same read-out and setting: next, `CCOC(=O)C1=C(C)Oc2nc(C)n(Cc3cn([C@@H]4O[C@H](COC(C)=O)[C@@H](OC(C)=O)[C@H](OC(C)=O)[C@H]4OC(C)=O)nn3)c(=O)c2C1c1ccc(Cl)cc1` (stereo not given in full): 35.3 µM; `CCOC(=O)C1=C(C)Oc2nc(C)n(Cc3cn([C@@H]4O[C@H](COC(C)=O)[C@@H](OC(C)=O)[C@H](OC(C)=O)[C@H]4OC(C)=O)nn3)c(=O)c2C1c1cccc(O)c1` (stereo not given in full): 35.9 µM.

As to `CCOC(=O)C1=C(C)Oc2nc(C)n(Cc3cn([C@@H]4O[C@H](COC(C)=O)[C@@H](OC(C)=O)[C@H](OC(C)=O)[C@H]4OC(C)=O)nn3)c(=O)c2C1c1ccc(Cl)cc1Cl` (stereo not given in full), the midpoint of inhibition in [1], the IC50, lay at 44 µM. On the same count and under the same terms, next, `CCOC(=O)C1=C(C)Oc2nc(C)n(Cc3cn([C@@H]4O[C@H](COC(C)=O)[C@@H](OC(C)=O)[C@H](OC(C)=O)[C@H]4OC(C)=O)nn3)c(=O)c2C1c1ccc(O)c(OCC)c1` (stereo not given in full): 7.94 µM; `CCOC(=O)C1=C(C)Oc2nc(C)n(Cc3cn([C@@H]4O[C@H](COC(C)=O)[C@@H](OC(C)=O)[C@H](OC(C)=O)[C@H]4OC(C)=O)nn3)c(=O)c2C1c1ccc(O)cc1` (stereo not given in full): 35.3 µM; `CCOC(=O)C1=C(C)Oc2nc(C)n(Cc3cn([C@@H]4O[C@H](COC(C)=O)[C@@H](OC(C)=O)[C@H](OC(C)=O)[C@H]4OC(C)=O)nn3)c(=O)c2C1c1cccc(Cl)c1` (stereo not given in full): 9.52 µM.

Turning to `CCOC(=O)C1=C(C)Oc2nc(C)n(Cc3cn([C@@H]4O[C@H](COC(C)=O)[C@@H](OC(C)=O)[C@H](OC(C)=O)[C@H]4OC(C)=O)nn3)c(=O)c2C1c1cccc(OC)c1` (stereo not given in full), the IC50 in assay [1] is 28.2 µM. Same read-out and setting: with `CCOC(=O)C1=C(C)Oc2nc(C)n(Cc3cn([C@@H]4O[C@H](COC(C)=O)[C@@H](OC(C)=O)[C@H](OC(C)=O)[C@H]4OC(C)=O)nn3)c(=O)c2C1c1ccc([N+](=O)[O-])cc1` (stereo not given in full) the figure was 33 µM. `CC(=O)OC[C@H]1O[C@@H](OCc2cn(Cc3ccc4ccccc4n3)nn2)[C@H](OC(C)=O)[C@@H](OC(C)=O)[C@H]1OC(C)=O`: in assay [6], the inhibition at 25 µg/mL was 78%. The inhibition at 5 µg/mL in [7] is 76%. In the assay on Plasmodium falciparum, `CCOC(=O)C1=C(N)Oc2[nH]c(=O)[nH]c(=O)c2C1c1c(C)nn(-c2ccccc2)c1-n1ccnc1` (stereo not given) returned an IC50 of 0.062 µg/mL (≈ 0.13 µM). 100 µg/mL produced 92% inhibition in [8]. Turning to `CCOC(=O)C1=C(C)Oc2nc(C)n(Cc3cn([C@@H]4O[C@H](COC(C)=O)[C@@H](OC(C)=O)[C@H](OC(C)=O)[C@H]4OC(C)=O)nn3)c(=O)c2C1c1ccccc1OC` (stereo not given in full), in [1], the IC50 worked out at 35 µM. Take `CCOC(=O)C1=C(C)Oc2nc(C)n(Cc3cn([C@@H]4O[C@H](COC(C)=O)[C@@H](OC(C)=O)[C@H](OC(C)=O)[C@H]4OC(C)=O)nn3)c(=O)c2C1c1ccccc1Cl` (stereo not given in full): the midpoint of inhibition in assay [1], the IC50, lay at 33.2 µM. Take `CCOC(=O)C1=C(C)Oc2nc(C)n(Cc3cn([C@@H]4O[C@H](COC(C)=O)[C@@H](OC(C)=O)[C@H](OC(C)=O)[C@H]4OC(C)=O)nn3)c(=O)c2C1c1ccc(Br)cc1` (stereo not given in full): the inhibition entry in [2] is “inactive”. In addition, in [3], the Ratio was determined as 1.23. Also, in [4], the Ki was 1.8 µM. For `CCOC(=O)C1=C(C)Oc2nc(C)n(Cc3cn([C@@H]4O[C@H](COC(C)=O)[C@@H](OC(C)=O)[C@H](OC(C)=O)[C@H]4OC(C)=O)nn3)c(=O)c2C1c1ccc(C)cc1` (stereo not given in full) the same measures were “inactive”, 1.63 and 2.16 µM. As to `CCOC(=O)C1=C(C)Oc2nc(C)n(Cc3cn([C@@H]4O[C@H](COC(C)=O)[C@@H](OC(C)=O)[C@H](OC(C)=O)[C@H]4OC(C)=O)nn3)c(=O)c2C1c1ccc(OC)cc1` (stereo not given in full), it took 29 µM to reach half-maximal inhibition in [1] (IC50). `CCOC(=O)C1=C(C)Oc2nc(C)n(Cc3cn([C@@H]4O[C@H](COC(C)=O)[C@@H](OC(C)=O)[C@H](OC(C)=O)[C@H]4OC(C)=O)nn3)c(=O)c2C1c1ccccc1` (stereo not given in full) yielded an IC50 in [1] of 47 µM.

On to `CCOC(=O)C1=C(C)Oc2nc(C)n(Cc3cn([C@@H]4O[C@H](COC(C)=O)[C@@H](OC(C)=O)[C@H](OC(C)=O)[C@H]4OC(C)=O)nn3)c(=O)c2C1c1ccc(OCC)c(O)c1` (stereo not given in full), for which, in [1], the midpoint of inhibition, the IC50, lay at 3.53 µM.
